Rows were chosen to be rich in hits. Some 1.9% of all compounds tested hit in one or more screens of this group.
Arr AP2 block: human beta-arrestin and AP2 interaction inhibition | FITC-arrestin peptide / GST-AP2 beads, flow cytometry; AP2 beta2 appendage carries R879A mutation | inhibition, % at 10 µM | actives 0.31% (n = 340,000) | AID 504490;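 active means inhibition above a set limit, near 3 SD of compounds lacking own fluorescence, cut at about 54% in these data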
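Measured by: flow cytometry, FL1 (488/535 nm); Material: AP2 appendage R879A on GSH beads; Evaluation: percent response; Timing: pre-incubation 12 min, peptide binding 1 h, room temperature; Also added: 50 nM FITC-arrestin peptide; Medium: PBS with 0.05% Tween 20 and 0.1% BSA.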
sPLA2-III inh: Blocks human group III sPLA2 activity; Q9NZ20; QFRET BODIPY PC-A2 liposome hydrolysis, fluorescence; inhibition, % at 12.2 µM; actives 0.56% (n = 370,000); AID 743126;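 active means inhibition above mean plus 3 SD of compounds lying within the high and low control bounds, cut at about 19% in these data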
Target sequence (Q9NZ20 whole entry, looked up): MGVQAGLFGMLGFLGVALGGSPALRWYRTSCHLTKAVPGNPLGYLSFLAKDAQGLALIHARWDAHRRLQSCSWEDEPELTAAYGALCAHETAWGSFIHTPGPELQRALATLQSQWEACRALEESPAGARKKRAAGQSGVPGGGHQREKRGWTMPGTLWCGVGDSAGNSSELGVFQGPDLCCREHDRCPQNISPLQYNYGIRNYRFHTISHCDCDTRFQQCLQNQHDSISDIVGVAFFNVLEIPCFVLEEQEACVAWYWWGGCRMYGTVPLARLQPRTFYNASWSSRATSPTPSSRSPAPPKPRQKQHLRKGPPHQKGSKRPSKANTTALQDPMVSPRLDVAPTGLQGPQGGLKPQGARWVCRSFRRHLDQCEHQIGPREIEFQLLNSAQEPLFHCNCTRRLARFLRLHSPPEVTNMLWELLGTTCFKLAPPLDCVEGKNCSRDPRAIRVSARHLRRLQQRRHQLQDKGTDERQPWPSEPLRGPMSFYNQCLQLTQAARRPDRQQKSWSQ
proCasp3 act: procaspase-3 (human) activation. activation, % at 8.5 µM. recombinant procaspase-3 D3A, Ac-DEVD-pNA absorbance 405 nm. actives 0.11% (n = 330,000);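 active means activation above the mean of all tested compounds plus 3 SD, cut at about 21% in these data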
Target sequence (P42574 whole entry D9A/D28A/D175A): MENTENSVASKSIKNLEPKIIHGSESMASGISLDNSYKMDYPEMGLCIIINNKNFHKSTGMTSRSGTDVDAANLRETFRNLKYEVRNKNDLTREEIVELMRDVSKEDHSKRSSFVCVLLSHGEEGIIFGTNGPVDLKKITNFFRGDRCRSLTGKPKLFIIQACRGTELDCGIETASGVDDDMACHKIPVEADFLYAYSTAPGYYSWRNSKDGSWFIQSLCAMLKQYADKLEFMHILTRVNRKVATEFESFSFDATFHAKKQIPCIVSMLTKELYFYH
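Assay system – Procaspase-3 D3A mutant, all three cleavage aspartates alanine · Controls – DMSO-only low control, 5 µM PC-3 D3A high control · Schedule – 1 h compound preincubation, 2 h substrate hydrolysis at 25 °C · Signal – 405 nm absorbance of p-nitroaniline, reads at 0 and 120 min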
PLC-gamma1 inh: blocks human PLC-gamma1 enzyme activity; AID 720700; P19174; actives 0.84% (n = 370,000); purified PLC-gamma1, fluorogenic substrate, fluorescence; inhibition, % at 12.2 µM; in the data active means inhibition above about 9.5%
PLCb3 inh: PLC-beta3 (human) inhibition, primary screen | Purified PLC-beta3, fluorogenic substrate, fluorescence | inhibition, % at 12.2 µM | actives 0.18% (n = 370,000)
procasp7 counter: counter-screen for procaspase-3 activators: activators of human procaspase-7; activation, % at 8.5 µM; actives 0.093% (n = 330,000); recombinant procaspase-7, Ac-DEVD-pNA absorbance 405 nm; D23A/D198A/D206A triple mutant, cannot self-cleave; scale: DMSO 0, 5 µM enzyme 100; P55210;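 active means percent activation above the screen-wide mean plus 3 SD, cut at about 25% in these data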
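Assay system: Uncleavable procaspase-7 mutant enzyme / Input: 2 µM procaspase-7 mutant as dispensed / Dosing: single nominal 8.5 µM compound dose, 0.8% DMSO final / Timing: 1 h enzyme–compound preincubation and 2 h substrate reaction, both 25 °C / Detection: p-Nitroaniline absorbance at 405 nm, read at 0 and 120 min / Replication: singlicate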
PLCg1 ctr: PLC-gamma1 inhibition, counter-screen for PLC-beta3 hits. shares compounds with PLC-gamma1 inh. purified PLC-gamma1, fluorogenic substrate, fluorescence. inhibition, % at 12.3 µM. actives 3.1% (n = 3,300). AID 743258; in the data active means inhibition above about 9.5%
PLCb3 confirm: confirmation of human PLC-beta3 inhibitors; shares compounds with PLC-gamma1 inh; purified PLC-beta3, fluorogenic substrate fluorescence; inhibition, % at 12.3 µM; actives 1% (n = 3,300); AID 743261
Each line names hits and unclear results; the compound was inactive in the other large screens (follow-up assays come after a bar, where shown). Unless noted, no stated cut-off is given here; in the data, active means inhibition above about 11%; inactive means the rest.

CSCCC(NC(=O)OCc1ccccc1)C(=O)NCc1cccnc1 (stereo not given)	PLC-gamma1 inh 9.8 (no result: proCasp3 act, procasp7 counter) | PLCg1 ctr inactive | PLCb3 confirm inactive
O=C(NCC1CCCO1)c1nnc(Cc2ccc(F)cc2)o1 (stereo not given)	PLC-gamma1 inh 11 | PLCg1 ctr inactive | PLCb3 confirm inactive
COc1cccc(CNC(=O)[C@@H]2CCCN2C(=O)[C@H]2CCCCN2C(=O)c2c(F)cccc2F)c1	none (no result: Arr AP2 block, proCasp3 act, procasp7 counter)
COc1ccc(CC(=O)NCC2CCCN(Cc3cccc(C(F)(F)F)c3)C2)cc1 (stereo not given)	PLC-gamma1 inh 11 | PLCg1 ctr inactive | PLCb3 confirm inactive
CCN(CC)S(=O)(=O)c1ccc(NCC2COc3ccccc3O2)c([N+](=O)[O-])c1 (stereo not given)	PLC-gamma1 inh 12.2 | PLCg1 ctr inactive | PLCb3 confirm inactive
CCN(CC)C(=O)[C@H]1C[C@H](CC(=O)NCCN2CCOCC2)C(=O)N2CCc3c([nH]c4ccc(Cl)cc34)[C@]12C	none
Cc1ccccc1C(=O)NC(C)c1ccc2c(c1)CCCC2 (stereo not given)	PLC-gamma1 inh 10, PLCb3 inh 13 | PLCg1 ctr inactive | PLCb3 confirm inactive
COc1ccc(NC(=S)Nc2ccc3cn[nH]c3c2)cc1	none
O=C(CNC(=O)c1ccc(Cl)cc1)OCN1C(=O)c2ccccc2C1=O	none
S=c1cn[nH]c2ccccc12	none (no result: proCasp3 act, procasp7 counter)
C[C@@H]1/C=C/CC(=O)N[C@H](c2ccccc2)[C@H](C)/C=C/CC(=O)N[C@@H]1c1ccccc1	none (no result: Arr AP2 block, proCasp3 act, procasp7 counter)
Cc1cc(N2CCN(C(=O)Oc3ccc(-c4ccccc4)cn3)CC2)c2ccccc2n1	PLC-gamma1 inh 12 (no result: Arr AP2 block, proCasp3 act, procasp7 counter) | PLCg1 ctr inactive | PLCb3 confirm inactive
O=C(CSc1nccn1Cc1ccco1)Nc1cccc(F)c1	PLC-gamma1 inh 10.0 | PLCg1 ctr inactive | PLCb3 confirm inactive
CC(C)c1ccc(NC(=O)Cc2ccc(NC3=NC4CS(=O)(=O)CC4S3)cc2)cc1 (stereo not given)	PLC-gamma1 inh 10.7 | PLCg1 ctr inactive | PLCb3 confirm inactive
COc1ccc(-n2c(N)c(C#N)c3ccc([N+](=O)[O-])cc3c2=O)cc1	none
c1ccc(Nc2cc(Nc3ccccc3)[nH]n2)cc1	PLC-gamma1 inh 22 | PLCg1 ctr inactive | PLCb3 confirm inactive
Cc1cccc(C(=O)Nc2ccc3ccccc3c2)c1	none
OCCC1CN(Cc2cccn2-c2ccccn2)CCN1Cc1ccccc1 (stereo not given)	none
O=C(C[C@@H]1C/C=C\CCC(=O)OC[C@@H]2CCCN2C1=O)N[C@@H](CO)Cc1ccccc1	PLC-gamma1 inh 13, PLCb3 inh 12 | PLCg1 ctr inactive | PLCb3 confirm inactive
CCOC(=O)N1CCC(NC(=O)CCN2C(=O)C3C4C=CC(C4)C3C2=O)CC1 (stereo not given)	PLC-gamma1 inh 10.1 | PLCg1 ctr inactive | PLCb3 confirm inactive
CC(=O)C1=C(C)OC2(O)c3ccccc3C(=O)C12O (stereo not given)	none
C=CCCC(=O)N(Cc1ccccc1)c1ccccc1C(=O)Nc1cc(OC)ccc1OC	none (no result: Arr AP2 block, proCasp3 act, procasp7 counter)
CN(C(=O)COc1ccccc1C(=O)NCCOc1ccccc1)c1ccccc1	PLC-gamma1 inh 15.1, PLCb3 inh 16.9 | PLCg1 ctr inactive | PLCb3 confirm 11.6
O=C(c1cccc(S(=O)(=O)N2CCN(c3ccc(F)cc3)CC2)c1)N1CCCC(C(F)(F)F)C1 (stereo not given)	PLC-gamma1 inh 10.3 | PLCg1 ctr 13.7 | PLCb3 confirm inactive
CC1(C(=O)Nc2ccc(F)cc2F)CCN1C(=O)Cc1ccccc1 (stereo not given)	PLC-gamma1 inh 11 (no result: Arr AP2 block, proCasp3 act, procasp7 counter) | PLCg1 ctr inactive | PLCb3 confirm inactive
O=C1N=C(N2C=CC(=C3C=CNC=C3)C=C2)/C(=C/N=NC(=O)c2ccccc2O)S1	none
CCC/C(O)=C1\C(=O)CCCC1=NC(C)C(=O)O (stereo not given)	PLC-gamma1 inh 9.8 | PLCg1 ctr inactive | PLCb3 confirm inactive
Cc1cccc(C(C#N)c2nc3ccccc3nc2C(F)(F)F)c1 (stereo not given)	PLC-gamma1 inh 9.8 | PLCg1 ctr inactive | PLCb3 confirm inactive
COc1ccc(CNC(=O)CCn2nc(C)c3c(C)n(-c4ccccc4)nc3c2=O)c(OC)c1	none
CC(=O)c1ccc(N2CCC(c3cc(-c4ccc(Cl)cc4Cl)n[nH]3)CC2)c([N+](=O)[O-])c1	PLC-gamma1 inh 14.8 | PLCg1 ctr inactive | PLCb3 confirm inactive
CC(Sc1nnc(C2CC2)n1N)C(=O)NC1CCCCC1C (stereo not given)	PLC-gamma1 inh 9.9 | PLCg1 ctr inactive | PLCb3 confirm inactive
COc1cc2cc(CN(C(=O)NC3CCCCC3)C3CCCC3)c(=O)[nH]c2cc1OC	none
O=C(Cn1nnc(-c2ccccc2)n1)Nc1ccccc1N1CCOCC1	none
O=C(CCN1C(=O)C2C3C=CC(C3)C2C1=O)NC1CCCCC1 (stereo not given)	none
CN(c1ccccc1)S(=O)(=O)c1ccc(Cl)c(C(=O)Nc2ccncc2)c1	PLC-gamma1 inh 9.8 | PLCg1 ctr inactive | PLCb3 confirm inactive
CC(=O)NC1C(OCCOc2ccc(Cl)cc2Cl)OC(COC(C)=O)C(OC(C)=O)C1OC(C)=O (stereo not given)	PLC-gamma1 inh 10.2 | PLCg1 ctr inactive | PLCb3 confirm inactive
CCC(CC)c1nn2c(N)c(/C=C3\C=Nc4ccccc43)c(=O)nc2s1	PLC-gamma1 inh 10 | PLCg1 ctr inactive | PLCb3 confirm inactive
COc1ccc(CNCC(O)(c2ccc(Cl)cc2)c2ccc(Cl)cc2)cc1OC	PLC-gamma1 inh 9.8 | PLCg1 ctr inactive | PLCb3 confirm inactive
CCN(CC)C(=O)CC[C@@H]1CC[C@]2(CCCN(C(=O)C3CCCCC3)C2)O1	none (no result: Arr AP2 block, proCasp3 act, procasp7 counter)
Cc1ccc(S(=O)(=O)N2CCCCC2)cc1C(=O)Nc1ccc(N2CCOCC2)cc1	PLC-gamma1 inh 12 | PLCg1 ctr inactive | PLCb3 confirm inactive
COC(=O)C(NC(=O)CCc1c(C)nc2ncnn2c1C)C(C)C (stereo not given)	PLC-gamma1 inh 9.7 | PLCg1 ctr inactive | PLCb3 confirm inactive
O=C1OCC(Cn2c3ccccc3c3ccccc32)O1 (stereo not given)	PLC-gamma1 inh 11 | PLCg1 ctr inactive | PLCb3 confirm inactive
Cc1cc(C)cc(N(CC(=O)NC2CCCC2)S(=O)(=O)c2c(C)[nH]c(=O)[nH]c2=O)c1	PLC-gamma1 inh 10.6 | PLCg1 ctr inactive | PLCb3 confirm inactive
CC(C)[C@H](NC(=O)c1ccccc1)C(=O)N1CCC[C@H]1C(=O)NCc1ccccc1	none (no result: Arr AP2 block, proCasp3 act, procasp7 counter)
Cc1nc(N)c(C#N)c(-c2cccnc2)c1-c1ccccc1	none

Bioassay records (PubChem BioAssay)
